Results: ChEMBL document CHEMBL2384936, “Synthesis and evaluation of antimicrobial activity of hydrazones derived from 3-oxido-1H-imidazole-4-carbohydrazides” (Eur J Med Chem, 2013)
Active and inactive are the calls of the source.

Experiments:
Candida albicans = assay: Antifungal activity against Candida albicans ATCC 10231 assessed as growth inhibition at 1 to 600 ug/mL after 18 hrs by broth microdilution method; format: functional, organism-based
Pseudomonas aeruginosa = assay: Antibacterial activity against Pseudomonas aeruginosa NCTC 6249 assessed as growth inhibition at 1 to 600 ug/mL after 18 hrs by broth microdilution method; format: functional, organism-based
[1] = tested on: Staphylococcus epidermidis; assay: Antibacterial activity against Staphylococcus epidermidis ATCC 12228 assessed as growth inhibition at 1 to 600 ug/mL after 18 hrs by broth microdilution method; format: functional, organism-based
Enterococcus faecalis = assay: Antibacterial activity against Enterococcus faecalis ATCC 29212 assessed as growth inhibition at 1 to 600 ug/mL after 18 hrs by broth microdilution method; format: functional, organism-based
Proteus mirabilis = assay: Antibacterial activity against Proteus mirabilis ATCC 29906 assessed as growth inhibition at 1 to 600 ug/mL after 18 hrs by broth microdilution method; format: functional
Escherichia coli [2] = assay: Antibacterial activity against Escherichia coli NCTC 8192 assessed as growth inhibition at 1 to 600 ug/mL after 18 hrs by broth microdilution method; format: functional, organism-based
Staphylococcus aureus [3] = assay: Antibacterial activity against Staphylococcus aureus ATCC 6538 assessed as growth inhibition at 1 to 600 ug/mL after 18 hrs by broth microdilution method; format: functional, organism-based
Method in brief: (§1)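 Frozen stocks (-80 °C, tryptic soy broth with 15% glycerol); S. aureus subcultured on blood agar and identified by catalase, coagulase and clumping factor. Inoculum at 0.5 McFarland. DMSO-dissolved compounds 1–600 µg/mL in Mueller–Hinton broth, 37 °C 18 h, OD600 read with and without compound. MIC = lowest concentration preventing growth; triplicates, per CLSI.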

Proteus vulgaris = assay: Antibacterial activity against Proteus vulgaris ATCC 49990 assessed as growth inhibition at 1 to 600 ug/mL after 18 hrs by broth microdilution method; format: functional, organism-based
Staphylococcus aureus [4] = assay: Antibacterial activity against Staphylococcus aureus ATCC 29213 assessed as growth inhibition at 1 to 600 ug/mL after 18 hrs by broth microdilution method; format: functional, organism-based; method in brief: as §1
Staphylococcus aureus [5] = assay: Bactericidal activity against Staphylococcus aureus isolate D20 derived from bone after 18 hrs by broth microdilution method; format: functional; settings: isolate D20, 18 h
Method in brief: (§2)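 Broth microdilution, then contents of wells without visible growth plated onto Mueller–Hinton agar and incubated 35 °C for 18 h. Triplicates, per CLSI.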

Staphylococcus aureus [6] = assay: Bactericidal activity against Staphylococcus aureus isolate D17 derived from bone after 18 hrs by broth microdilution method; format: functional; settings: isolate D17, 18 h; method in brief: as §2
Staphylococcus aureus [7] = assay: Bactericidal activity against Staphylococcus aureus isolate D15 derived from bone after 18 hrs by broth microdilution method; format: functional; settings: isolate D15, 18 h; method in brief: as §2
Staphylococcus aureus [8] = assay: Bactericidal activity against Staphylococcus aureus isolate D14 derived from bone after 18 hrs by broth microdilution method; format: functional; settings: isolate D14, 18 h; method in brief: as §2
Staphylococcus aureus [9] = assay: Bactericidal activity against Staphylococcus aureus isolate F12 derived from ulcer and furuncle after 18 hrs by broth microdilution method; format: functional; settings: isolate F12, 18 h; method in brief: as §2
Staphylococcus aureus [10] = assay: Bactericidal activity against Staphylococcus aureus isolate F7 derived from ulcer and furuncle after 18 hrs by broth microdilution method; format: functional; settings: isolate F7, 18 h; method in brief: as §2
Staphylococcus aureus [11] = assay: Bactericidal activity against Staphylococcus aureus isolate F1 derived from ulcer and furuncle after 18 hrs by broth microdilution method; format: functional; settings: isolate F1, 18 h; method in brief: as §2
Staphylococcus aureus [12] = assay: Bactericidal activity against Staphylococcus aureus isolate D12 derived from ulcer and furuncle after 18 hrs by broth microdilution method; format: functional; settings: isolate D12, 18 h; method in brief: as §2
Staphylococcus aureus [13] = assay: Bactericidal activity against Staphylococcus aureus isolate C19 derived from naso-pharynx after 18 hrs by broth microdilution method; format: functional; settings: isolate C19, 18 h; method in brief: as §2
Staphylococcus aureus [14] = assay: Bactericidal activity against Staphylococcus aureus isolate C8 derived from naso-pharynx after 18 hrs by broth microdilution method; format: functional; settings: isolate C8, 18 h; method in brief: as §2
Staphylococcus aureus [15] = assay: Bactericidal activity against Staphylococcus aureus isolate C7 derived from naso-pharynx after 18 hrs by broth microdilution method; format: functional; settings: isolate C7, 18 h; method in brief: as §2
Staphylococcus aureus [16] = assay: Bactericidal activity against Staphylococcus aureus isolate C4 derived from naso-pharynx after 18 hrs by broth microdilution method; format: functional; settings: isolate C4, 18 h; method in brief: as §2
Staphylococcus aureus [17] = assay: Antibacterial activity against Staphylococcus aureus isolate D20 derived from bone assessed as growth inhibition after 18 hrs by broth microdilution method; format: functional; settings: isolate D20, 18 h
Method in brief: (§3)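 Frozen stocks (-80 °C, tryptic soy broth with 15% glycerol); S. aureus subcultured on blood agar and identified by catalase, coagulase and clumping factor. Inoculum at 0.5 McFarland. MIC = lowest concentration preventing growth; triplicates, per CLSI.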

Staphylococcus aureus [18] = assay: Antibacterial activity against Staphylococcus aureus isolate D17 derived from bone assessed as growth inhibition after 18 hrs by broth microdilution method; format: functional; settings: isolate D17, 18 h; method in brief: as §3
Staphylococcus aureus [19] = assay: Antibacterial activity against Staphylococcus aureus isolate D15 derived from bone assessed as growth inhibition after 18 hrs by broth microdilution method; format: functional; settings: isolate D15, 18 h; method in brief: as §3
Staphylococcus aureus [20] = assay: Antibacterial activity against Staphylococcus aureus isolate D14 derived from bone assessed as growth inhibition after 18 hrs by broth microdilution method; format: functional; settings: isolate D14, 18 h; method in brief: as §3
Staphylococcus aureus [21] = assay: Antibacterial activity against Staphylococcus aureus isolate F12 derived from ulcer and furuncle assessed as growth inhibition after 18 hrs by broth microdilution method; format: functional; settings: isolate F12, 18 h; method in brief: as §3
Staphylococcus aureus [22] = assay: Antibacterial activity against Staphylococcus aureus isolate F7 derived from ulcer and furuncle assessed as growth inhibition after 18 hrs by broth microdilution method; format: functional; settings: isolate F7, 18 h; method in brief: as §3
Staphylococcus aureus [23] = assay: Antibacterial activity against Staphylococcus aureus isolate F1 derived from ulcer and furuncle assessed as growth inhibition after 18 hrs by broth microdilution method; format: functional; settings: isolate F1, 18 h; method in brief: as §3
Staphylococcus aureus [24] = assay: Antibacterial activity against Staphylococcus aureus isolate D12 derived from ulcer and furuncle assessed as growth inhibition after 18 hrs by broth microdilution method; format: functional; settings: isolate D12, 18 h; method in brief: as §3
Staphylococcus aureus [25] = assay: Antibacterial activity against Staphylococcus aureus isolate C19 derived from naso-pharynx assessed as growth inhibition after 18 hrs by broth microdilution method; format: functional; settings: isolate C19, 18 h; method in brief: as §3
Staphylococcus aureus [26] = assay: Antibacterial activity against Staphylococcus aureus isolate C8 derived from naso-pharynx assessed as growth inhibition after 18 hrs by broth microdilution method; format: functional; settings: isolate C8, 18 h; method in brief: as §3
Staphylococcus aureus [27] = assay: Antibacterial activity against Staphylococcus aureus isolate C7 derived from naso-pharynx assessed as growth inhibition after 18 hrs by broth microdilution method; format: functional; settings: isolate C7, 18 h; method in brief: as §3
Staphylococcus aureus [28] = assay: Antibacterial activity against Staphylococcus aureus isolate C4 derived from naso-pharynx assessed as growth inhibition after 18 hrs by broth microdilution method; format: functional; settings: isolate C4, 18 h; method in brief: as §3
[29] = tested on: Staphylococcus epidermidis; assay: Bactericidal activity against Staphylococcus epidermidis ATCC 12228 after 18 hrs by broth microdilution method; format: functional; settings: ATCC 12228, 18 h; method in brief: as §2
Staphylococcus aureus [30] = assay: Bactericidal activity against Staphylococcus aureus ATCC 29213 after 18 hrs by broth microdilution method; format: functional; settings: ATCC 29213, 18 h; method in brief: as §2
Staphylococcus aureus [31] = assay: Bactericidal activity against Staphylococcus aureus ATCC 6538 after 18 hrs by broth microdilution method; format: functional; settings: ATCC 6538, 18 h; method in brief: as §2
Escherichia coli [32] = assay: Bactericidal activity against Escherichia coli NCTC 8192 after 18 hrs by broth microdilution method; format: functional; method in brief: as §2
[33] = tested on: Staphylococcus epidermidis; assay: Antibacterial activity against Staphylococcus epidermidis ATCC 12228 assessed as growth inhibition after 18 hrs by broth microdilution method; format: functional; settings: ATCC 12228, 18 h; method in brief: as §3
Staphylococcus aureus [34] = assay: Antibacterial activity against Staphylococcus aureus ATCC 29213 assessed as growth inhibition after 18 hrs by broth microdilution method; format: functional; settings: ATCC 29213, 18 h
Method in brief: (§4)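 Broth microdilution in Mueller–Hinton broth with 1–600 µg/mL compound added from DMSO stocks. Inoculum adjusted to 0.5 McFarland. Strains stored at -80 °C and subcultured on blood agar before use. Incubation 37 °C for 18 h with OD600 read. MIC taken as the lowest concentration preventing growth, run in triplicate following CLSI. Vancomycin and oxacillin served as controls.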

Staphylococcus aureus [35] = assay: Antibacterial activity against Staphylococcus aureus ATCC 6538 assessed as growth inhibition after 18 hrs by broth microdilution method; format: functional; settings: ATCC 6538, 18 h; method in brief: as §4
Escherichia coli [36] = assay: Antibacterial activity against Escherichia coli NCTC 8192 assessed as growth inhibition after 18 hrs by broth microdilution method; format: functional; method in brief: as §3

Cc1c(C(=O)N/N=C/c2ccc(N(C)C)cc2)[n+]([O-])cn1Cc1ccccc1
inactive: Activity (Candida albicans) | Activity (Pseudomonas aeruginosa) | Activity [1] | Activity (Enterococcus faecalis) | Activity (Proteus mirabilis) | Activity (Escherichia coli [2]) | Activity (Staphylococcus aureus [3]) | Activity (Proteus vulgaris) | Activity (Staphylococcus aureus [4])

Cc1onc(-c2ccccc2)c1C(=O)N[C@@H]1C(=O)N2[C@@H]1SC(C)(C)[C@@H]2C(=O)O [OXACILLIN]
0.8 µg/mL: MBC (Staphylococcus aureus [11]) | MIC (Staphylococcus aureus [23])
1.5 µg/mL: MBC (Staphylococcus aureus [14]) | MIC (Staphylococcus aureus [26])
0.4 µg/mL: MBC (Staphylococcus aureus [5]) | MBC (Staphylococcus aureus [9]) | MBC (Staphylococcus aureus [12]) | MBC (Staphylococcus aureus [15]) | MBC (Staphylococcus aureus [16]) | MIC (Staphylococcus aureus [17]) | MIC (Staphylococcus aureus [28])
inactive: MBC (Escherichia coli [32]) | MIC (Escherichia coli [36])
150 µg/mL: MBC (Staphylococcus aureus [6]) | MBC (Staphylococcus aureus [7])
75 µg/mL: MIC (Staphylococcus aureus [18]) | MIC (Staphylococcus aureus [19])
0.2 µg/mL: MBC (Staphylococcus aureus [8]) | MBC (Staphylococcus aureus [10]) | MBC (Staphylococcus aureus [13]) | MIC (Staphylococcus aureus [20]) | MIC (Staphylococcus aureus [21]) | MIC (Staphylococcus aureus [22]) | MIC (Staphylococcus aureus [24]) | MIC (Staphylococcus aureus [25]) | MIC (Staphylococcus aureus [27]) | MBC [29] | MBC (Staphylococcus aureus [30]) | MBC (Staphylococcus aureus [31]) | MIC [33] | MIC (Staphylococcus aureus [34]) | MIC (Staphylococcus aureus [35])

CN[C@H](CC(C)C)C(=O)N[C@H]1C(=O)N[C@@H](CC(N)=O)C(=O)N[C@H]2C(=O)N[C@H]3C(=O)N[C@H](C(=O)N[C@H](C(=O)O)c4cc(O)cc(O)c4-c4cc3ccc4O)[C@H](O)c3ccc(c(Cl)c3)Oc3cc2cc(c3O[C@@H]2O[C@H](CO)[C@@H](O)[C@H](O)[C@H]2O[C@H]2C[C@](C)(N)[C@H](O)[C@H](C)O2)Oc2ccc(cc2Cl)[C@H]1O [VANCOMYCIN]
1.5 µg/mL: MBC (Staphylococcus aureus [31]) | MIC (Staphylococcus aureus [34]) | MIC (Staphylococcus aureus [35])
3 µg/mL: MBC [29] | MBC (Staphylococcus aureus [30]) | MIC [33]
75 µg/mL: MBC (Staphylococcus aureus [5]) | MBC (Staphylococcus aureus [6]) | MBC (Staphylococcus aureus [7]) | MBC (Staphylococcus aureus [8]) | MBC (Staphylococcus aureus [11]) | MBC (Staphylococcus aureus [12]) | MBC (Staphylococcus aureus [13]) | MBC (Staphylococcus aureus [14]) | MIC (Staphylococcus aureus [17]) | MIC (Staphylococcus aureus [18]) | MIC (Staphylococcus aureus [19]) | MIC (Staphylococcus aureus [20]) | MIC (Staphylococcus aureus [23]) | MIC (Staphylococcus aureus [24]) | MIC (Staphylococcus aureus [25]) | MIC (Staphylococcus aureus [26])
35 µg/mL: MBC (Staphylococcus aureus [10]) | MBC (Staphylococcus aureus [15]) | MIC (Staphylococcus aureus [22]) | MIC (Staphylococcus aureus [27])
10 µg/mL: MBC (Staphylococcus aureus [9]) | MBC (Staphylococcus aureus [16]) | MIC (Staphylococcus aureus [21]) | MIC (Staphylococcus aureus [28])
inactive: MBC (Escherichia coli [32]) | MIC (Escherichia coli [36])

O=C1CN(/N=C/c2ccc([N+](=O)[O-])o2)C(=O)N1 [NITROFURANTOIN]
32 µg/mL: MBC [29] | MBC (Staphylococcus aureus [30]) | MBC (Staphylococcus aureus [31]) | MBC (Escherichia coli [32]; NCTC 8192, 18 h)
8 µg/mL: MIC [33]
16 µg/mL: MIC (Staphylococcus aureus [34]) | MIC (Staphylococcus aureus [35]) | MIC (Escherichia coli [36]; NCTC 8192, 18 h)

Cc1c(C(=O)N/N=C/c2ccc([N+](=O)[O-])cc2)[n+]([O-])cn1Cc1ccccc1
inactive: Activity (Candida albicans) | Activity (Pseudomonas aeruginosa) | Activity [1] | Activity (Enterococcus faecalis) | Activity (Proteus mirabilis) | Activity (Escherichia coli [2]) | Activity (Staphylococcus aureus [3]) | Activity (Proteus vulgaris) | Activity (Staphylococcus aureus [4])

Cc1c(C(=O)N/N=C/c2ccco2)[n+]([O-])cn1Cc1ccccc1
inactive: Activity (Candida albicans) | Activity (Pseudomonas aeruginosa) | Activity [1] | Activity (Enterococcus faecalis) | Activity (Proteus mirabilis) | Activity (Escherichia coli [2]) | Activity (Staphylococcus aureus [3]) | Activity (Proteus vulgaris) | Activity (Staphylococcus aureus [4])
